# Experimental data from ChEMBL document CHEMBL4138082 (Eur J Med Chem, 2017).
# Activity calls are given as the source filed them. The rule behind the calls is not given here.
# How the values were obtained:
# [1] = Selectivity index, ratio of IC50 for human L02 cells to IC50 for human HepG2 cells; type: toxicity; details: L02 cells and HepG2 cells, read-out: Ratio IC50
# Method in brief: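 MTT assay: cells grown 24 h at 37 °C, 5% CO2, then exposed 72 h; MTT (5 mg/mL) added for 4 h, formazan dissolved in DMSO, OD read at 570 nm. Vehicle 0.1% DMSO. Three independent experiments.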
# HepG2 [2] = test: Cell cycle arrest in human HepG2 cells assessed as G1 phase accumulation at 0.25 uM after 48 hrs by propidium iodide staining based flow cytometry (reference value: 32.74%); type: functional
# Method in brief: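 HepG-2 cells were plated and grown 24 h at 37 °C, then treated 48 h at 0, 0.0625, 0.125 or 0.25 µM, with 0.1% DMSO as control. Cells were fixed overnight in 70% ethanol at 4 °C, treated with RNase A and stained with propidium iodide. DNA content was measured by flow cytometry to give cell-cycle phase distribution.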
# HepG2 [3] = test: Cell cycle arrest in human HepG2 cells assessed as G2 phase accumulation at 0.25 uM after 48 hrs in presence of hemoglobin by propidium iodide staining based flow cytometry (reference value: 10.67%); type: functional
# HepG2 [4] = test: Induction of apoptosis in human HepG2 cells assessed as early apoptotic cells at 0.0625 uM after 48 hrs by […] based flow cytometry (reference value: 3.18%); type: functional
# HepG2 [5] = test: Induction of apoptosis in human HepG2 cells assessed as late apoptotic cells at 0.25 uM after 48 hrs by […] based flow cytometry (reference value: 3.36%); type: functional
# HepG2 [6] = test: Induction of apoptosis in human HepG2 cells assessed as necrotic cells at 0.25 uM after 48 hrs by Annexin V-APC/7-AAD staining based flow cytometry (reference value: 2.40%); type: functional
# HepG2 [7] = test: Induction of apoptosis in human HepG2 cells assessed as late apoptotic cells at 0.25 uM after 48 hrs in presence of hemoglobin by Annexin V-APC/7-AAD staining based flow cytometry (reference value: 3.36%); type: functional
# HepG2 [8] = test: Induction of apoptosis in human HepG2 cells assessed as cell population with mitochondrial membrane potential loss at 0.0625 uM measured after 48 hrs by JC-1 staining based flow cytometry (reference value: 1.49%); type: functional
# Method in brief: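 HepG-2 cells were exposed 48 h to 0.0625, 0.125 or 0.25 µM or to vehicle, then washed in PBS and stained with JC-1 in the dark. Red aggregate versus green monomer fluorescence was measured by flow cytometry to give the percentages of cells with healthy versus collapsed mitochondrial membrane potential.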
# HepG2 [9] = test: Upregulation of caspase 3 level in human HepG2 cells up to 0.25 uM after 48 hrs by Western blot method; type: functional, cell-based
# HepG2 [10] = test: Downregulation of Bcl-2 level in human HepG2 cells up to 0.25 uM after 48 hrs by Western blot method; type: functional, cell-based
# Method in brief: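 HepG-2 cells were exposed 48 h to 0, 0.0625, 0.125 or 0.25 µM and lysed on ice for 20 min. Equal protein loads were run on 12% SDS-PAGE and transferred to PVDF. Membranes were probed overnight at 4 °C with primary antibodies, then with HRP-conjugated secondaries, and detected by ECL chemiluminescence.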
smiles,measurement,setting,value
C[C@H]1CCC/C=C/[C@@H]2C[C@H](OC(=O)CCCC(=O)OCCOc3no[n+]([O-])c3S(=O)(=O)c3ccccc3)C[C@H]2[C@H](OC(=O)CCCC(=O)OCCOc2no[n+]([O-])c2S(=O)(=O)c2ccccc2)/C=C/C(=O)O1,selectivity ratio,[1],33
same,Activity,HepG2 [2],25.17%
same,Activity,HepG2 [3],5.3%
same,Activity,HepG2 [4],3.1%
same,Activity,HepG2 [5],40.21%
same,Activity,HepG2 [6],5.47%
same,Activity,HepG2 [7],12.24%
same,Activity,HepG2 [8],16.58%
same,Activity,HepG2 [9],Active
same,Activity,HepG2 [10],Active
